{"data": "Results pooled from the literature", "target": "Protein kinase C eta type (PRKCH, Homo sapiens, UniProt P24723)", "note": "Compare with care: the assays were run in different laboratories."}
{"Structure (SMILES)": "Cc1ccc(NC(=O)c2ccc(C)c(C(F)(F)F)c2)cc1C#Cc1nn(C2CCC(O)CC2)c2ncnc(N)c12 (stereo not shown)", "assay": "cell-free assay", "setting": "10 µM", "measurement": "remaining signal", "value": "72%"}
{"Structure (SMILES)": "CCN(CC)CCNC(=O)c1c(C)[nH]c(/C=C2\\C(=O)Nc3ccc(F)cc32)c1C", "assay": "enzyme activity, inhibitor", "setting": "10 µM", "measurement": "inhibition", "value": "4%"}
{"Structure (SMILES)": "CC(C)CC(=O)N1CCc2nc(-c3ccc(Br)cc3)nc(N(C)Cc3ccccc3)c2C1", "assay": "cell-free assay, competition with immobilised ligand", "setting": "0.1 µM", "measurement": "remaining binding", "value": "94%"}
{"Structure (SMILES)": "CCCS(=O)(=O)Nc1ccc(F)c(C(=O)c2c[nH]c3ncc(-c4ccc(Cl)cc4)cc23)c1F", "assay": "enzyme activity, inhibitor", "setting": "1 µM", "measurement": "inhibition", "value": "< 10%"}
{"Structure (SMILES)": "CC(C)(O)[C@H]1CC[C@H](Nc2ccc3ncc(-c4cccc(C(F)(F)F)c4)n3n2)CC1", "assay": "enzyme activity, inhibitor", "setting": "1 µM", "measurement": "remaining activity", "value": "97.2%"}
{"Structure (SMILES)": "COc1cc2ncnc(Nc3ccc(Oc4ccccc4)cc3C)c2cc1OC", "assay": "enzyme activity, inhibitor", "setting": "1 µM", "measurement": "inhibition", "value": "7%"}
{"Structure (SMILES)": "O=C(Nc1cnn(-c2csc(C(=O)NC3COC3)c2)c1)Nc1c(F)cccc1Cl", "assay": "enzyme activity, inhibitor", "setting": "5 µM", "measurement": "remaining activity", "value": "99%"}
{"Structure (SMILES)": "Cn1cnc(Br)c1C1=CN(c2ncnc3[nH]cnc23)CCS1", "assay": "enzyme activity, inhibitor, radiometric", "setting": "2 µM", "measurement": "inhibition", "value": "91.8%"}
{"Structure (SMILES)": "Nc1ncnc2occ(-c3ccc(NC(=O)Nc4cc(C(F)(F)F)ccc4F)cc3)c12", "assay": "cell-free assay", "setting": "20 µM", "measurement": "remaining signal", "value": "64%"}
{"Structure (SMILES)": "CCS(=O)(=O)c1cc2cc(C[C@](O)(CC(C)(C)c3ccc(F)cc3C(N)=O)C(F)(F)F)[nH]c2cn1", "assay": "cell-free assay, competition with immobilised ligand", "setting": "1 µM", "measurement": "remaining binding", "value": "94%"}
{"Structure (SMILES)": "Cc1sc(C(=O)NC2COC2)cc1-n1cc(NC(=O)Nc2c(F)cccc2Cl)cn1", "assay": "enzyme activity, inhibitor", "setting": "10 µM", "measurement": "remaining activity", "value": "91.6%"}
{"Structure (SMILES)": "CC(=O)c1c(NS(C)(=O)=O)c2cc(-c3ccc(Cl)cc3)c(-c3ccc(Cl)cc3Cl)nc2n(C)c1=O", "assay": "cell-free assay, competition with immobilised ligand", "setting": "1 µM", "measurement": "remaining binding", "value": "91%"}
{"Structure (SMILES)": "COc1cc(Cl)c(C(=O)N[C@@H](CN[C@H]2CC[C@@H](N)CC2)Cc2ccc(C#N)cc2)cc1-c1ccc(CN[C@H](C)c2ccc(C)cc2)o1", "assay": "enzyme activity, inhibitor", "setting": "1 µM", "measurement": "remaining activity", "value": "104%"}
{"Structure (SMILES)": "CS(=O)(=O)NCC[C@H](NC(=O)c1cncc2c1cnn2-c1ccc(F)cc1)c1ccnc(S(C)(=O)=O)c1", "assay": "cell-free assay, competition with immobilised ligand", "setting": "1 µM", "measurement": "remaining binding", "value": "80%"}
{"Structure (SMILES)": "C[C@@H]1CCN(c2nccc(-c3cnn4ncccc34)n2)C1", "assay": "binding", "setting": "1 µM", "measurement": "remaining binding", "value": "83%"}
{"Structure (SMILES)": "CCCOc1ccc([C@H]2[C@H](C(=O)O)[C@@H](c3ccc4c(c3)OCO4)CN2CC(=O)Nc2c(CC)cccc2CC)cc1", "assay": "cell-free assay, competition with immobilised ligand", "setting": "1 µM", "measurement": "remaining binding", "value": "100%"}
{"Structure (SMILES)": "CC/C(=N\\NC(=O)NCc1cccc(O)c1)c1ccc(O)c(C)c1O", "assay": "enzyme activity, inhibitor", "setting": "0.1 µM", "measurement": "inhibition", "value": "44.8%"}
{"Structure (SMILES)": "CNC(=O)c1ccc(Nc2ncc(C(F)(F)F)c(NCc3nccnc3N(C)S(C)(=O)=O)n2)cc1", "assay": "cell-free assay, competition with immobilised ligand", "setting": "0.1 µM", "measurement": "remaining binding", "value": "86%"}
{"Structure (SMILES)": "Cn1cncc1C1=CN(c2ncnc3[nH]cnc23)CCS1", "assay": "enzyme activity, inhibitor, radiometric", "setting": "2 µM", "measurement": "inhibition", "value": "83.6%"}
